From ChEMBL document CHEMBL1153919, “Pyrano[2,3-e]isoindol-2-ones, new angelicin heteroanalogues” (Bioorg Med Chem Lett, 2009)
Active and inactive are the calls of the source. The rule behind the calls is not given here.

system: not listed separately; assay: Phototoxicity against human NCTC-2544 cells exposed to irradiation with 3.75 J/cm'2 UVA light prior to 72 hrs drug exposure by MTT assay; format: cell-based; conditions: NCTC-2544, light or radiation study
Procedure, shortened: (§1)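 Phototoxicity panel: NCTC-2544 keratinocytes, LoVo adenocarcinoma, K562 and Jurkat leukemia cells. Cells with compound received UVA at 2.5 or 3.75 J/cm2. Cell growth was measured by MTT after 72 h of exposure. IC50 is the concentration inhibiting growth by 50%.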

| Structure (SMILES) | IC50 [µM] |
| --- | --- |
| CCOC(=O)c1cc2c(oc1=O)-c1c(c(C(=O)OCC)n(Cc3ccc(C)cc3)c1C)CC2 | 17 |
| CCOC(=O)c1cc2c(oc1=O)-c1cn(Cc3ccccc3)cc1CC2 | > 20 |
| CCOC(=O)c1c2c(c(C)n1Cc1ccc(C)cc1)-c1oc(=O)c(C(=O)OC)cc1CC2 | > 20 |
| CCOC(=O)c1c2c(c(C)n1Cc1ccccc1)-c1oc(=O)c(C(=O)OC)cc1CC2 | 10 |

system: Jurkat; assay: Cytotoxicity against human Jurkat cells after 72 hrs by MTT assay; format: functional, cell-based; conditions: not given

| Structure (SMILES) | IC50 [µM] |
| --- | --- |
| CCOC(=O)c1cc2c(oc1=O)-c1c(c(C(=O)OCC)n(Cc3ccc(C)cc3)c1C)CC2 | > 20 |
| CCOC(=O)c1cc2c(oc1=O)-c1cn(Cc3ccccc3)cc1CC2 | > 20 |
| CCOC(=O)c1c2c(c(C)n1Cc1ccc(C)cc1)-c1oc(=O)c(C(=O)OC)cc1CC2 | > 20 |
| CCOC(=O)c1c2c(c(C)n1Cc1ccccc1)-c1oc(=O)c(C(=O)OC)cc1CC2 | > 20 |

system: not listed separately; assay: Phototoxicity against human NCTC-2544 cells exposed to irradiation with 2.5 J/cm'2 UVA light prior to 72 hrs drug exposure by MTT assay; format: cell-based; conditions: NCTC-2544, light or radiation study; procedure, shortened: as §1

| Structure (SMILES) | IC50 [µM] |
| --- | --- |
| CCOC(=O)c1cc2c(oc1=O)-c1c(c(C(=O)OCC)n(Cc3ccc(C)cc3)c1C)CC2 | > 20 |
| CCOC(=O)c1cc2c(oc1=O)-c1cn(Cc3ccccc3)cc1CC2 | > 20 |
| CCOC(=O)c1c2c(c(C)n1Cc1ccc(C)cc1)-c1oc(=O)c(C(=O)OC)cc1CC2 | > 20 |
| CCOC(=O)c1c2c(c(C)n1Cc1ccccc1)-c1oc(=O)c(C(=O)OC)cc1CC2 | 14 |

system: Jurkat; assay: Induction of lipid peroxidation in 2.5 J/cm'2 UVA light irradiated human Jurkat cells at 10 uM by TBARS test; format: functional, cell-based; conditions: not given

| Structure (SMILES) | Activity |
| --- | --- |
| CCOC(=O)c1c2c(c(C)n1Cc1ccccc1)-c1oc(=O)c(C(=O)OC)cc1CC2 | Active |

system: Jurkat; assay: Induction of lipid peroxidation in 2.5 J/cm'2 UVA light irradiated human Jurkat cells at 20 uM by TBARS test; format: functional, cell-based; conditions: not given

| Structure (SMILES) | Activity |
| --- | --- |
| CCOC(=O)c1c2c(c(C)n1Cc1ccccc1)-c1oc(=O)c(C(=O)OC)cc1CC2 | Active |

system: not listed separately; assay: Cytotoxicity against human NCTC-2544 cells after 72 hrs by MTT assay; format: cell-based; conditions: NCTC-2544, 72 h

| Structure (SMILES) | IC50 [µM] |
| --- | --- |
| CCOC(=O)c1cc2c(oc1=O)-c1c(c(C(=O)OCC)n(Cc3ccc(C)cc3)c1C)CC2 | > 20 |
| CCOC(=O)c1cc2c(oc1=O)-c1cn(Cc3ccccc3)cc1CC2 | > 20 |
| CCOC(=O)c1c2c(c(C)n1Cc1ccc(C)cc1)-c1oc(=O)c(C(=O)OC)cc1CC2 | > 20 |
| CCOC(=O)c1c2c(c(C)n1Cc1ccccc1)-c1oc(=O)c(C(=O)OC)cc1CC2 | > 20 |

system: K562; assay: Cytotoxicity against human K562 cells after 72 hrs by MTT assay; format: functional, cell-based; conditions: K562, 72 h

| Structure (SMILES) | IC50 [µM] |
| --- | --- |
| CCOC(=O)c1cc2c(oc1=O)-c1c(c(C(=O)OCC)n(Cc3ccc(C)cc3)c1C)CC2 | > 20 |
| CCOC(=O)c1cc2c(oc1=O)-c1cn(Cc3ccccc3)cc1CC2 | > 20 |
| CCOC(=O)c1c2c(c(C)n1Cc1ccc(C)cc1)-c1oc(=O)c(C(=O)OC)cc1CC2 | > 20 |
| CCOC(=O)c1c2c(c(C)n1Cc1ccccc1)-c1oc(=O)c(C(=O)OC)cc1CC2 | > 20 |

system: Jurkat; assay: Cell cycle arrest in 2.5 J/cm'2 UVA light irradiated human Jurkat cells assessed as accumulation at subG1 phase at 5 uM after 24 hrs by DNA cytometry; format: functional; conditions: not given
Procedure, shortened: (§2)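 Jurkat (T-cell leukemia) cells were UVA-irradiated at 2.5 J/cm2 in the presence of 5 µM compound. DNA content was analysed by flow cytometry 24 h after irradiation. Controls were non-irradiated cells and cells irradiated without compound. A representative experiment is shown, repeated two times.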

| Structure (SMILES) | Activity [%] |
| --- | --- |
| CCOC(=O)c1c2c(c(C)n1Cc1ccccc1)-c1oc(=O)c(C(=O)OC)cc1CC2 | 14.8 |

system: Jurkat; assay: Phototoxicity against human Jurkat cells exposed to irradiation with 2.5 J/cm'2 UVA light prior to 72 hrs drug exposure by MTT assay; format: functional, cell-based; conditions: light or radiation study; procedure, shortened: as §1

| Structure (SMILES) | IC50 [µM] |
| --- | --- |
| CCOC(=O)c1cc2c(oc1=O)-c1c(c(C(=O)OCC)n(Cc3ccc(C)cc3)c1C)CC2 | 16.1 |
| CCOC(=O)c1cc2c(oc1=O)-c1cn(Cc3ccccc3)cc1CC2 | > 20 |
| CCOC(=O)c1c2c(c(C)n1Cc1ccc(C)cc1)-c1oc(=O)c(C(=O)OC)cc1CC2 | > 20 |
| CCOC(=O)c1c2c(c(C)n1Cc1ccccc1)-c1oc(=O)c(C(=O)OC)cc1CC2 | 8.4 |

system: Jurkat; assay: Cell cycle arrest in 2.5 J/cm'2 UVA light irradiated human Jurkat cells assessed as accumulation at G2/M phase at 5 uM after 24 hrs by DNA cytometry; format: functional; conditions: not given; procedure, shortened: as §2

| Structure (SMILES) | Activity [%] |
| --- | --- |
| CCOC(=O)c1c2c(c(C)n1Cc1ccccc1)-c1oc(=O)c(C(=O)OC)cc1CC2 | 11.7 |

system: LoVo; assay: Cytotoxicity against human LoVo cells after 72 hrs by MTT assay; format: functional, cell-based; conditions: not given

| Structure (SMILES) | IC50 [µM] |
| --- | --- |
| CCOC(=O)c1cc2c(oc1=O)-c1c(c(C(=O)OCC)n(Cc3ccc(C)cc3)c1C)CC2 | > 20 |
| CCOC(=O)c1cc2c(oc1=O)-c1cn(Cc3ccccc3)cc1CC2 | > 20 |
| CCOC(=O)c1c2c(c(C)n1Cc1ccc(C)cc1)-c1oc(=O)c(C(=O)OC)cc1CC2 | > 20 |
| CCOC(=O)c1c2c(c(C)n1Cc1ccccc1)-c1oc(=O)c(C(=O)OC)cc1CC2 | > 20 |

system: Jurkat; assay: Induction of lipid peroxidation in 2.5 J/cm'2 UVA light irradiated human Jurkat cells at 5 uM by TBARS test; format: functional, cell-based; conditions: not given

| Structure (SMILES) | Activity |
| --- | --- |
| CCOC(=O)c1c2c(c(C)n1Cc1ccccc1)-c1oc(=O)c(C(=O)OC)cc1CC2 | Active |

system: Jurkat; assay: Cell cycle arrest in 2.5 J/cm'2 UVA light irradiated human Jurkat cells assessed as accumulation at G1 phase at 5 uM after 24 hrs by DNA cytometry; format: functional; conditions: not given; procedure, shortened: as §2

| Structure (SMILES) | Activity [%] |
| --- | --- |
| CCOC(=O)c1c2c(c(C)n1Cc1ccccc1)-c1oc(=O)c(C(=O)OC)cc1CC2 | 44.7 |

system: K562; assay: Phototoxicity against human K562 cells exposed to irradiation with 2.5 J/cm'2 UVA light prior to 72 hrs drug exposure by MTT assay; format: functional, cell-based; conditions: K562, light or radiation study; procedure, shortened: as §1

| Structure (SMILES) | IC50 [µM] |
| --- | --- |
| CCOC(=O)c1cc2c(oc1=O)-c1c(c(C(=O)OCC)n(Cc3ccc(C)cc3)c1C)CC2 | 13.5 |
| CCOC(=O)c1cc2c(oc1=O)-c1cn(Cc3ccccc3)cc1CC2 | > 20 |
| CCOC(=O)c1c2c(c(C)n1Cc1ccc(C)cc1)-c1oc(=O)c(C(=O)OC)cc1CC2 | > 20 |
| CCOC(=O)c1c2c(c(C)n1Cc1ccccc1)-c1oc(=O)c(C(=O)OC)cc1CC2 | 6.1 |

system: LoVo; assay: Phototoxicity against human LoVo cells exposed to irradiation with 3.75 J/cm'2 UVA light prior to 72 hrs drug exposure by MTT assay; format: functional, cell-based; conditions: light or radiation study; procedure, shortened: as §1

| Structure (SMILES) | IC50 [µM] |
| --- | --- |
| CCOC(=O)c1cc2c(oc1=O)-c1c(c(C(=O)OCC)n(Cc3ccc(C)cc3)c1C)CC2 | 15 |
| CCOC(=O)c1cc2c(oc1=O)-c1cn(Cc3ccccc3)cc1CC2 | > 20 |
| CCOC(=O)c1c2c(c(C)n1Cc1ccc(C)cc1)-c1oc(=O)c(C(=O)OC)cc1CC2 | > 20 |
| CCOC(=O)c1c2c(c(C)n1Cc1ccccc1)-c1oc(=O)c(C(=O)OC)cc1CC2 | 7.3 |

system: Jurkat; assay: Phototoxicity against human Jurkat cells exposed to irradiation with 3.75 J/cm'2 UVA light prior to 72 hrs drug exposure by MTT assay; format: functional, cell-based; conditions: light or radiation study; procedure, shortened: as §1

| Structure (SMILES) | IC50 [µM] |
| --- | --- |
| CCOC(=O)c1cc2c(oc1=O)-c1c(c(C(=O)OCC)n(Cc3ccc(C)cc3)c1C)CC2 | 12.8 |
| CCOC(=O)c1cc2c(oc1=O)-c1cn(Cc3ccccc3)cc1CC2 | > 20 |
| CCOC(=O)c1c2c(c(C)n1Cc1ccc(C)cc1)-c1oc(=O)c(C(=O)OC)cc1CC2 | 17.8 |
| CCOC(=O)c1c2c(c(C)n1Cc1ccccc1)-c1oc(=O)c(C(=O)OC)cc1CC2 | 3.7 |

system: LoVo; assay: Phototoxicity against human LoVo cells exposed to irradiation with 2.5 J/cm'2 UVA light prior to 72 hrs drug exposure by MTT assay; format: functional, cell-based; conditions: light or radiation study; procedure, shortened: as §1

| Structure (SMILES) | IC50 [µM] |
| --- | --- |
| CCOC(=O)c1cc2c(oc1=O)-c1c(c(C(=O)OCC)n(Cc3ccc(C)cc3)c1C)CC2 | > 20 |
| CCOC(=O)c1cc2c(oc1=O)-c1cn(Cc3ccccc3)cc1CC2 | > 20 |
| CCOC(=O)c1c2c(c(C)n1Cc1ccc(C)cc1)-c1oc(=O)c(C(=O)OC)cc1CC2 | > 20 |
| CCOC(=O)c1c2c(c(C)n1Cc1ccccc1)-c1oc(=O)c(C(=O)OC)cc1CC2 | 7.7 |

system: Jurkat; assay: Cell cycle arrest in 2.5 J/cm'2 UVA light irradiated human Jurkat cells assessed as accumulation at S phase at 5 uM after 24 hrs by DNA cytometry; format: functional; conditions: not given; procedure, shortened: as §2

| Structure (SMILES) | Activity [%] |
| --- | --- |
| CCOC(=O)c1c2c(c(C)n1Cc1ccccc1)-c1oc(=O)c(C(=O)OC)cc1CC2 | 44.2 |

system: K562; assay: Phototoxicity against human K562 cells exposed to irradiation with 3.75 J/cm'2 UVA light prior to 72 hrs drug exposure by MTT assay; format: functional, cell-based; conditions: K562, light or radiation study; procedure, shortened: as §1

| Structure (SMILES) | IC50 [µM] |
| --- | --- |
| CCOC(=O)c1cc2c(oc1=O)-c1c(c(C(=O)OCC)n(Cc3ccc(C)cc3)c1C)CC2 | 9.3 |
| CCOC(=O)c1cc2c(oc1=O)-c1cn(Cc3ccccc3)cc1CC2 | > 20 |
| CCOC(=O)c1c2c(c(C)n1Cc1ccc(C)cc1)-c1oc(=O)c(C(=O)OC)cc1CC2 | 16.6 |
| CCOC(=O)c1c2c(c(C)n1Cc1ccccc1)-c1oc(=O)c(C(=O)OC)cc1CC2 | 2.7 |
